Calls of active or inactive are those of the source. The rule behind the calls is not given here.
Legend:
[1] = target: T1, Glutamate NMDA receptor; Grin1/Grin2a (Rattus norvegicus, UniProt P35439+Q00959); test: Negative allosteric modulation of rat GluN1/GluN2A expressed in Xenopus laevis oocytes assessed as inhibition of L-glutamate/glycine-induced current response at holding potential -60 mV by two-electrode voltage clamp method; type: cell-based
Procedure, shortened: (§1)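 Oocytes injected with GluN1a plus GluN2A, 2B, 2C or 2D RNA (1:1–3 molar, 15–30 ng total) and kept in ND-96 at 17°C for 1–5 days. TEVC at −60 mV in HEPES-buffered NaCl/KCl/BaCl2 saline, pH 7.4. […] Curves were fitted to give EC50/IC50 and maximal potentiation or inhibition, mean ± s.e.m.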

[2] = target: T2, Glutamate NMDA receptor; Grin1/Grin2c (Rattus norvegicus) (UniProt P35439+Q00961); test: Negative allosteric modulation of rat GluN1/GluN2C expressed in Xenopus laevis oocytes assessed as inhibition of 300 uM glutamate/glycine-induced current response at 30 uM at -60 mV holding potential by two-electrode voltage clamp method; type: cell-based
[3] = target: T3, Glutamate NMDA receptor; Grin1/Grin2b (Rattus norvegicus, UniProt P35439+Q00960); test: Negative allosteric modulation of rat GluN1/GluN2B expressed in Xenopus laevis oocytes assessed as inhibition of L-glutamate/glycine-induced current response at holding potential -60 mV by two-electrode voltage clamp method; type: cell-based; procedure, shortened: as §1
[4] = target: T4, Ionotropic glutamate receptor NMDA 1/2D (Rattus norvegicus, UniProt P35439+Q62645); test: Negative allosteric modulation of rat GluN1/GluN2D expressed in Xenopus laevis oocytes assessed as inhibition of L-glutamate/glycine-induced current response at holding potential -60 mV by two-electrode voltage clamp method; type: cell-based; procedure, shortened: as §1
[5] = target: T2, Glutamate NMDA receptor; Grin1/Grin2c (Rattus norvegicus); test: Negative allosteric modulation of rat GluN1/GluN2C expressed in Xenopus laevis oocytes assessed as inhibition of 10 uM glutamate/glycine-induced current response at 30 uM at -60 mV holding potential by two-electrode voltage clamp method; type: cell-based
[6] = target: Glutamate receptor ionotropic, NMDA 2A (Rattus norvegicus) (UniProt Q00959); test: Allosteric modulation of rat GluN2A expressed in Xenopus laevis oocytes assessed as L-glutamate/glycine-induced current response at 100 uM at holding potential -60 mV by two-electrode voltage clamp method relative to L-glutamate/glycine; type: cell-based
Procedure, shortened: (§2)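 GluN1a with one GluN2 subunit; RNAs mixed 1:1–3 molar, 15–30 ng total injected into Xenopus oocytes, which were held in ND-96 at 17°C for 1–5 days. TEVC at −60 mV in 116 mM NaCl, 2 mM KCl, 0.3 mM BaCl2, 5 mM HEPES, pH 7.4. […] Reported as % of agonist-alone response, mean ± s.e.m., n≥4.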

[7] = target: Glutamate NMDA receptor; Grin1/Grin2a (Rattus norvegicus) (UniProt P35439+Q00959); test: Negative allosteric modulation of rat GluN1/GluN2A expressed in Xenopus laevis oocytes assessed as inhibition of L-glutamate/glycine-induced current response at holding potential -60 mV by two-electrode voltage clamp method relative to untreated control; type: cell-based; design: concentration or dose not given beside the values; procedure, shortened: as §1
[8] = target: Ionotropic glutamate receptor NMDA 1/2D (Rattus norvegicus) (UniProt P35439+Q62645); test: Negative allosteric modulation of rat GluN1/GluN2D expressed in Xenopus laevis oocytes assessed as inhibition of L-glutamate/glycine-induced current response at holding potential -60 mV by two-electrode voltage clamp method relative to untreated control; type: cell-based; design: concentration or dose not given beside the values; procedure, shortened: as §1
[9] = Solubility of the compound at 100 uM; type: physicochemical
Procedure, shortened: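 Compounds were inspected for visible precipitation at the concentrations used in the oocyte assays.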

[10] = target: Glutamate receptor ionotropic, NMDA 2B (Rattus norvegicus) (UniProt Q00960); test: Allosteric modulation of rat GluN2B expressed in Xenopus laevis oocytes assessed as L-glutamate/glycine-induced current response at 100 uM at holding potential -60 mV by two-electrode voltage clamp method relative to L-glutamate/glycine; type: cell-based; procedure, shortened: as §2
[11] = target: Glutamate receptor ionotropic, NMDA 2C (Rattus norvegicus) (UniProt Q00961); test: Allosteric modulation of rat GluN2C expressed in Xenopus laevis oocytes assessed as L-glutamate/glycine-induced current response at 100 uM at holding potential -60 mV by two-electrode voltage clamp method relative to L-glutamate/glycine; type: cell-based; procedure, shortened: as §2
[12] = target: T5, Glutamate NMDA receptor; Grin1/Grin2c (Rattus norvegicus, UniProt P35439+Q00961); test: Negative allosteric modulation of rat GluN1/GluN2C expressed in Xenopus laevis oocytes assessed as inhibition of L-glutamate/glycine-induced current response at holding potential -60 mV by two-electrode voltage clamp method; type: cell-based; procedure, shortened: as §1
[13] = target: T2, Glutamate NMDA receptor; Grin1/Grin2c (Rattus norvegicus); test: Negative allosteric modulation of rat GluN1/GluN2C expressed in Xenopus laevis oocytes assessed as inhibition of L-glutamate/glycine-induced current response at holding potential -60 mV by two-electrode voltage clamp method relative to untreated control; type: cell-based; design: concentration or dose not given beside the values; procedure, shortened: as §1
[14] = target: Glutamate NMDA receptor; Grin1/Grin2b (Rattus norvegicus) (UniProt P35439+Q00960); test: Negative allosteric modulation of rat GluN1/GluN2B expressed in Xenopus laevis oocytes assessed as inhibition of L-glutamate/glycine-induced current response at holding potential -60 mV by two-electrode voltage clamp method relative to untreated control; type: cell-based; design: concentration or dose not given beside the values; procedure, shortened: as §1
[15] = target: Glutamate receptor ionotropic, NMDA 2D (Rattus norvegicus) (UniProt Q62645); test: Allosteric modulation of rat GluN2D expressed in Xenopus laevis oocytes assessed as L-glutamate/glycine-induced current response at 100 uM at holding potential -60 mV by two-electrode voltage clamp method relative to L-glutamate/glycine; type: cell-based; procedure, shortened: as §2
[16] = target: Glutamate receptor ionotropic, NMDA 2B (Rattus norvegicus) (UniProt Q00960); test: Positive allosteric modulation of rat GluN2B expressed in Xenopus laevis oocytes assessed as potentiation of L-glutamate/glycine-induced current response at holding potential -60 mV by two-electrode voltage clamp method relative to L-glutamate/glycine; type: cell-based; procedure, shortened: as §1
[17] = target: Glutamate receptor ionotropic, NMDA 2D (Rattus norvegicus) (UniProt Q62645); test: Agonist activity at rat GluN2D expressed in Xenopus laevis oocytes assessed as effect on current response at holding potential -60 mV by two-electrode voltage clamp method relative to L-glutamate/glycine; type: cell-based; procedure, shortened: as §2
[18] = target: Glutamate receptor ionotropic, NMDA 2C (Rattus norvegicus) (UniProt Q00961); test: Agonist activity at rat GluN2C expressed in Xenopus laevis oocytes assessed effect on current response at holding potential -60 mV by two-electrode voltage clamp method relative to L-glutamate/glycine; type: cell-based; procedure, shortened: as §2
[19] = target: T5, Glutamate NMDA receptor; Grin1/Grin2c; test: Positive allosteric modulation of rat GluN1/GluN2C expressed in Xenopus laevis oocytes assessed as potentiation of L-glutamate/glycine-induced current response at holding potential -60 mV by two-electrode voltage clamp method; type: cell-based; procedure, shortened: as §1
[20] = target: Glutamate receptor ionotropic, NMDA 2D (Rattus norvegicus) (UniProt Q62645); test: Positive allosteric modulation of rat GluN2D expressed in Xenopus laevis oocytes assessed as potentiation of L-glutamate/glycine-induced current response at holding potential -60 mV by two-electrode voltage clamp method relative to L-glutamate/glycine; type: cell-based; design: concentration or dose not given beside the values; procedure, shortened: as §1
[21] = target: T4, Ionotropic glutamate receptor NMDA 1/2D; test: Positive allosteric modulation of rat GluN1/GluN2D expressed in Xenopus laevis oocytes assessed as potentiation of L-glutamate/glycine-induced current response at holding potential -60 mV by two-electrode voltage clamp method; type: cell-based; procedure, shortened: as §1
[22] = target: Glutamate receptor ionotropic, NMDA 2A (Rattus norvegicus) (UniProt Q00959); test: Agonist activity at rat GluN2A expressed in Xenopus laevis oocytes assessed effect on current response at holding potential -60 mV by two-electrode voltage clamp method relative to L-glutamate/glycine; type: cell-based; procedure, shortened: as §2
[23] = target: Glutamate receptor ionotropic, NMDA 2C (Rattus norvegicus) (UniProt Q00961); test: Positive allosteric modulation of rat GluN2C expressed in Xenopus laevis oocytes assessed as potentiation of L-glutamate/glycine-induced current response at holding potential -60 mV by two-electrode voltage clamp method relative to L-glutamate/glycine; type: cell-based; design: concentration or dose not given beside the values; procedure, shortened: as §1
[24] = target: Glutamate receptor ionotropic, NMDA 2B (Rattus norvegicus) (UniProt Q00960); test: Agonist activity at rat GluN2B expressed in Xenopus laevis oocytes assessed as effect on current response at holding potential -60 mV by two-electrode voltage clamp method relative to L-glutamate/glycine; type: cell-based; procedure, shortened: as §2
[25] = target: T3, Glutamate NMDA receptor; Grin1/Grin2b; test: Positive allosteric modulation of rat GluN1/GluN2B expressed in Xenopus laevis oocytes assessed as potentiation of L-glutamate/glycine-induced current response at holding potential -60 mV by two-electrode voltage clamp method; type: cell-based; procedure, shortened: as §1
[26] = target: Glutamate receptor ionotropic, NMDA 2A (Rattus norvegicus) (UniProt Q00959); test: Positive allosteric modulation of rat GluN2A expressed in Xenopus laevis oocytes assessed as potentiation of L-glutamate/glycine-induced current response at holding potential -60 mV by two-electrode voltage clamp method relative to L-glutamate/glycine; type: cell-based; design: concentration or dose not given beside the values; procedure, shortened: as §1
[27] = target: T1, Glutamate NMDA receptor; Grin1/Grin2a; test: Positive allosteric modulation of rat GluN1/GluN2A expressed in Xenopus laevis oocytes assessed as potentiation of L-glutamate/glycine-induced current response at holding potential -60 mV by two-electrode voltage clamp method; type: cell-based; procedure, shortened: as §1

Structure (SMILES)	IC50 [1]	IC50 [3]	IC50 [4]	Activity [6]	Activity [7]	Activity [8]	solubility [9]	Activity [10]	Activity [11]	IC50 [12]	Activity [13]	Activity [14]	Activity [15]	Activity [16]	Activity [17]	Activity [18]	EC50 [19]	Activity [20]	EC50 [21]	Activity [22]	further results
C=C(CCC(C)C)c1ccc2cc(C(=O)O)ccc2c1				163%			Soluble	265%	349%				310%	417%	inactive	inactive	26.1 µM	277%	72.3 µM	inactive	Activity [23]: 137%; Activity [24]: inactive; EC50 [25]: 116 µM; Activity [26]: 230%; EC50 [27]: 114 µM
O=C(O)c1ccc2cc(CCCC3CCCC3)ccc2c1				136%			Soluble	175%	171%				161%	61.9%	inactive	inactive	22.4 µM	65.6%	34.7 µM	inactive	Activity [23]: 105%; Activity [24]: inactive; EC50 [25]: 27 µM; Activity [26]: 38.4%; EC50 [27]: 7.5 µM
CC(C)CCCc1ccc2cc(C(=O)O)ccc2c1				171%			Soluble	171%	192%				207%	102%	inactive	inactive	37.2 µM	88.4%	28.9 µM	inactive	Activity [23]: 117%; Activity [24]: inactive; EC50 [25]: 34.6 µM; Activity [26]: 68.6%; EC50 [27]: 28 µM
CC(C)CCC(C)c1ccc2cc(C(=O)O)ccc2c1 (racemic)				281%			Soluble	225%	337%				317%	192%	inactive	inactive	36.2 µM	240%	30.6 µM	inactive	Activity [23]: 263%; Activity [24]: inactive; EC50 [25]: 25 µM; Activity [26]: 277%; EC50 [27]: 39.4 µM

Further lines, with some results ahead:

IC50 [1]	IC50 [3]	IC50 [4]	Activity [6]	Activity [7]	Activity [8]	solubility [9]	Activity [10]	Activity [11]	IC50 [12]	Activity [13]	Activity [14]	Activity [15]	Activity [16]	Activity [17]	Activity [18]	EC50 [19]	Activity [20]	EC50 [21]	Activity [22]	Structure (SMILES)	further results
6 µM	32.2 µM	2.9 µM	80.5%	30.5%	79.7%	Soluble	56.1%	35.1%	8.2 µM	80.1%	61.3%	26.8%								O=C(O)c1cc2cc(/C=C/c3ccccc3[N+](=O)[O-])ccc2cc1O	Activity [2]: Active; Activity [5]: Active
9.7 µM	9.2 µM	1.4 µM	50.5%	49.7%	70%	Soluble	28.8%	24.4%	7.9 µM	74.4%	66.3%	30.7%								O=C(O)c1cc2cc(/C=C/c3cccc([N+](=O)[O-])c3)ccc2cc1O	
11 µM	97.8 µM	49.6 µM	28.4%	71.5%	98.6%	Soluble	49.9%	26.1%	41.8 µM	106%	56.8%	26.1%								O=C(O)c1cc2cc(-c3ccccc3)ccc2cc1O	
5.8 µM	11.1 µM	2.9 µM	47.4%	54.1%	72.3%	Soluble	53.2%	43.3%	6.5 µM	55.9%	48.4%	34.4%								O=C(O)c1cc2cc(/C=C/c3ccc([N+](=O)[O-])cc3)ccc2cc1O	
17.8 µM	7.5 µM	8.6 µM	32.7%	83.2%	93.6%	Soluble	7.3%	21.7%	13.8 µM	86.3%	93.9%	11.3%								O=C(O)c1cc2cc(/C=C/c3ccccc3)ccc2cc1O	

Reference: ChEMBL document CHEMBL4422636, “Investigation of the structural requirements for N-methyl-D-aspartate receptor positive and negative allosteric modulators based on 2-naphthoic acid” (Eur J Med Chem, 2019)
